Source: ChEMBL document CHEMBL1125399, “Perfluorocarbon-based antidiabetic agents” (1992)

Key:
Mus musculus [1] = assay: Effect on the mean body weight of mice on day 1 (pre) of swiss CD-1 mice (charles river), in groups of six dosed orally once per day for 4 days with 50 mg/kg of compound; assay type: functional; conditions: route oral
Summary of the method: (§1)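 Swiss CD-1 mice (20–25 g) in groups of six; vehicle controls in three cages of three. Compound 50 mg/kg or vehicle (2% Tween 80/saline) given by gavage each afternoon for 4 consecutive days. Body weight taken before dosing (day 1) and on the morning of day 5. Mice were then killed under halothane and heart and liver weighed, per 10 g body weight. Bonferroni t test.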

Mus musculus [2] = assay: Effect on the mean body weight of mice on day 5 (post) of swiss CD-1 mice (charles river), in groups of six dosed orally once per day for 4 days with 50 mg/kg of compound; assay type: functional; conditions: route oral; summary of the method: as §1
Mus musculus [3] = assay: Effect on the mean liver weight of mice on day 1 (pre) of swiss CD-1 mice (charles river), in groups of six dosed orally once per day for 4 days with 50 mg/kg of compound; expressed as mg/10 g body weight; assay type: functional; conditions: route oral
Mus musculus [4] = assay: Effect on the mean heart weight of mice on day 1 (pre) of swiss CD-1 mice (charles river), in groups of six dosed orally once per day for 4 days with 50 mg/kg of compound; expressed as mg/10 g body weight; assay type: functional; conditions: route oral
Mus musculus [5] = assay: Percent plasma glucose concentration of drug treated mice (ob/ob) relative to vehicle control animals following 75 mg/kg administration.; assay type: functional
Summary of the method: (§2)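 Female ob/ob mice, 10 weeks old, fed ad libitum, in groups of 7–11. Dosed po once daily for 4 days in 0.5% methyl cellulose vehicle. Decapitated the next morning; 0.1 mL blood into saline with Trasylol and EDTA; plasma glucose by autoanalyzer. Reciprocal-transformed (y = 160/x) harmonic mean given as % of vehicle. Bonferroni-adjusted comparisons.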

Mus musculus [6] = assay: Percent plasma glucose concentration of drug treated mice (ob/ob) relative to vehicle control animals was determined at the dose of 75 mg/kg
Mus musculus [7] = assay: Effect on the mean body weight of mice on day 1 (pre) of swiss CD-1 mice (charles river), in groups of six dosed orally once per day for 4 days with 50 mg/kg of compound; […]; assay type: functional; conditions: route oral
Mus musculus [8] = organism: Mus musculus; assay: Percent plasma glucose concentration of drug treated mice (ob/ob) relative to vehicle control animals; assay type: functional; summary of the method: as §2

Compound | Body weight (Mus musculus [1]) [g] | Body weight (Mus musculus [2]) [g] | Liver weight (Mus musculus [3]) [g 10g-1] | Heart weight (Mus musculus [4]) [mg 10g-1] | Activity (Mus musculus [5]) [%] | Activity (Mus musculus [6]) [%] | Body weight (Mus musculus [7]) [g] | Activity (Mus musculus [8]) [%]
FC(F)(F)C(F)(F)C(F)(F)C(F)(F)C(F)(F)C(F)(F)C(F)(F)CNc1ccc(Cc2nn[nH]n2)cc1 | 30.3 | 31.2 | 0.856 | 39 | 57 |  |  | 
O=C(Nc1ccc(Cc2nn[n-]n2)cc1)C(F)(F)C(F)(F)C(F)(F)F.[Na+] |  |  |  |  |  | 67 |  | 
Cl.Nc1ccc(Cc2nn[nH]n2)cc1 |  | 30.1 | 0.591 | 43 | 93 |  | 29.8 | 
O=C(N(Cc1ccccc1)c1ccc(Cc2nn[nH]n2)cc1)C(F)(F)C(F)(F)C(F)(F)C(F)(F)C(F)(F)C(F)(F)C(F)(F)C(F)(F)F | 29.8 | 31.3 | 1.11 | 39 |  |  |  | 55
CCCCN(Cc1ccccc1)C(=O)C(F)(F)C(F)(F)C(F)(F)C(F)(F)C(F)(F)C(F)(F)C(F)(F)F | 30.8 | 31.1 | 1.18 | 40 | 61 |  |  | 
CCCCCCCC(=O)NNC(=O)C(F)(F)C(F)(F)C(F)(F)C(F)(F)C(F)(F)C(F)(F)C(F)(F)F | 30.6 | 30.6 | 1.44 | 37 | 74 |  |  | 
CCCCCCC(F)(F)C(=O)Nc1ccc(Cc2nn[nH]n2)cc1 | 30.4 | 31.7 | 0.671 | 43 | 80 |  |  | 
CN(C(=O)C(F)(F)C(F)(F)C(F)(F)C(F)(F)C(F)(F)C(F)(F)C(F)(F)F)c1ccc(Cc2nnnn2C)cc1 | 29.9 | 31.1 | 0.942 | 41 |  |  |  | 67
O=C(Nc1ccncc1)C(F)(F)C(F)(F)C(F)(F)C(F)(F)C(F)(F)C(F)(F)C(F)(F)F | 30.7 | 32.4 | 1.08 | 39 |  |  |  | 66
O=C(Nc1ccc(Cc2nn[nH]n2)cc1)C(F)(F)C(F)(F)C(F)(F)C(F)(F)C(F)(F)C(F)(F)C(F)(F)F | 30.5 | 31.4 | 1.25 | 39 |  |  |  | 66
O=C(Nc1ccc(Cc2nnn(Cc3ccccc3)n2)cc1)C(F)(F)C(F)(F)C(F)(F)C(F)(F)C(F)(F)C(F)(F)C(F)(F)F | 30.3 | 31.4 | 0.787 | 41 |  |  |  | 68
